Among the data in ChEMBL document CHEMBL3244134, “Potential anticancer agents. 16. Methotrexate analogues with a modified peptide side chain” (J Med Chem, 1978) are LD50, ILS and inhibition in vivo values, retold here.

By LD50 is commonly meant the dose expected to kill half of the subjects tested. A higher LD50 goes with a less toxic substance. As a reminder, the ILS is how much longer treated animals lived than controls.

Each structure is given as a SMILES string. Values joined by “and” are separate entries in the source; they are usually repeats but may differ in a detail not shown here. Equal entries are not always repeated.

Series [1] can be described thus: Toxicity in Wistar rat administered as single dose. It counts as organism-based. The conditions noted are these: in vivo. Summed up: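 LD50 determined from single doses in Wistar rats, reported in mg/kg and mmol/kg.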
The subject of series [2] is L1210. The series is described as follows: Antitumor activity against mouse L1210 cells allografted in BDF1 mouse assessed as increase in life span at 23 mg/kg administered 7 times starting 24 hrs post challenge relative to control. It counts as functional. The conditions noted are these: L1210, 24 h. The essentials:
(§1)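 L1210 leukemia: BDF1 mice inoculated ip with 10⁶ leukemic cells. Treatment started 24 h after inoculation, given daily in aqueous solution at pH 8.0–8.4. Survival of treated mice compared with untreated controls, expressed as %ILS = (T/C − 1) × 100.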

Series [3] relates to L1210. The series is described as follows: Antitumor activity against mouse L1210 cells allografted in BDF1 mouse assessed as increase in life span at 20 mg/kg administered 7 times starting 24 hrs post challenge relative to control. It counts as functional. The following applies: L1210, 24 h. Summed up:
as §1

Series [4] concerns L1210. The series is described as follows: Antitumor activity against mouse L1210 cells allografted in BDF1 mouse assessed as increase in life span at 33 mg/kg administered 6 times starting 24 hrs post challenge relative to control. The format is functional. The following applies: L1210, 24 h. The essentials: as §1
Series [5] deals with L1210. The series is described as follows: Antitumor activity against mouse L1210 cells allografted in BDF1 mouse assessed as increase in life span at 25 mg/kg administered 6 times starting 24 hrs post challenge relative to control. The conditions noted are these: L1210, 24 h. The format is functional. The essentials:
as §1

Series [6] relates to L1210. The series is described as follows: Antitumor activity against mouse L1210 cells allografted in BDF1 mouse assessed as increase in life span at 50 mg/kg administered 6 times starting 24 hrs post challenge relative to control. The format is functional. The conditions noted are these: L1210, 24 h. The essentials:
as §1

Series [7] concerns L1210. The series is described as follows: Antitumor activity against mouse L1210 cells allografted in BDF1 mouse assessed as increase in life span at 10 mg/kg administered 8 times starting 24 hrs post challenge relative to control. The following applies: L1210, 24 h. It counts as functional. Summed up:
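BDF1 mice inoculated ip with 10⁶ L1210 leukemia cells; daily dosing in aqueous solution at pH 8.0–8.4 starting 24 h after inoculation. Increase in life span computed as %ILS = (T/C − 1) × 100.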

Series [8] concerns W256. The series is described as follows: Antitumor activity against […] 256 cells allografted in rat assessed as tumor growth inhibition at 8 mg/kg administered 14 times starting 24 hrs post challenge relative to control. The following applies: W256, 24 h, read-out: TGI. The format is functional.
Series [9] has as its system W256. The series is described as follows: Antitumor activity against rat Walker 256 cells allografted in rat assessed as tumor growth inhibition at 60 mg/kg administered 14 times starting 7 days post challenge relative to control. The conditions noted are these: W256, 7 days, read-out: TGI.
Series [10] deals with L1210. The series is described as follows: Antitumor activity against mouse L1210 cells allografted in BDF1 mouse assessed as increase in life span at 78 mg/kg administered 9 times starting 24 hrs post challenge relative to control. It counts as functional. The following applies: L1210, 24 h. Summed up: as §1
Series [11] deals with L1210. The series is described as follows: Antitumor activity against mouse L1210 cells allografted in BDF1 mouse assessed as increase in life span at 90 mg/kg administered 9 times starting 24 hrs post challenge relative to control. It counts as functional. The following applies: L1210, 24 h. Summed up: as §1
The test system of series [12] is L1210. The series is described as follows: Antitumor activity against mouse L1210 cells allografted in BDF1 mouse assessed as increase in life span at 45 mg/kg administered 10 times starting 24 hrs post challenge relative to control. The conditions noted are these: L1210, 24 h. It counts as functional. Summed up: as §1
Series [13] has as its system W256. The series is described as follows: Antitumor activity against […] 256 cells allografted in rat assessed as tumor growth inhibition at 40 mg/kg administered 9 times starting 7 days post challenge relative to control. The conditions noted are these: W256, 7 days, read-out: TGI.

On to `CN(Cc1cnc2nc(N)nc(N)c2n1)c1ccc(C(=O)NCC(=O)O)cc1`, for which the LD50 in [1] was 250 mg/kg and 650 µmol/kg. In series [2], the ILS at 23 mg/kg was 0%.
With `CC(C)C(NC(=O)c1ccc(N(C)Cc2cnc3nc(N)nc(N)c3n2)cc1)C(=O)O` (stereo not given), the ILS at 20 mg/kg in [3] is 0%. Moreover, in series [1], the LD50 was 200 mg/kg and 470 µmol/kg.
On to `CC(NC(=O)c1ccc(N(C)Cc2cnc3nc(N)nc(N)c3n2)cc1)C(=O)O.O` (stereo not given), for which the LD50 in series [1] is 349 mg/kg and 810 µmol/kg. Also, in [4], the ILS at 33 mg/kg is 0%.
For the compound `CN(Cc1cnc2nc(N)nc(N)c2n1)c1ccc(C(=O)NCCC(=O)O)cc1.O`, the LD50 in series [1] is 250 mg/kg and 580 µmol/kg. In [5], the ILS at 25 mg/kg amounted to 19%.
In the case of `CN(CC(=O)O)C(=O)c1ccc(N(C)Cc2cnc3nc(N)nc(N)c3n2)cc1.O`, the LD50 in series [1] is 400 mg/kg and 920 µmol/kg. Also, the ILS at 50 mg/kg in series [6] came to 0%.
Turning to `CN(Cc1cnc2nc(N)nc(N)c2n1)c1ccc(C(=O)NCCCC(=O)O)cc1.O`, in series [7], the ILS at 10 mg/kg was found to be 0%. In [8], the inhibition in vivo at 8 mg/kg was determined as 55%. For the same compound, the LD50 in series [1] was 106 mg/kg and 250 µmol/kg.
As to `CCC(NC(=O)c1ccc(N(C)Cc2cnc3nc(N)nc(N)c3n2)cc1)C(=O)O` (stereo not given), the inhibition in vivo at 60 mg/kg in series [9] came to 47%. Besides, the LD50 in [1] is 925 mg/kg and 2250 µmol/kg. In addition, the ILS at 78 mg/kg in series [10] amounted to 16%.
As for `CC(C)C[C@H](NC(=O)c1ccc(N(C)Cc2cnc3nc(N)nc(N)c3n2)cc1)C(=O)O`, in [11], the ILS at 90 mg/kg was 24%.
Turning to `CN(Cc1cnc2nc(N)nc(N)c2n1)c1ccc(C(=O)N[C@@H](Cc2ccccc2)C(=O)O)cc1.O`, the ILS at 45 mg/kg in series [12] worked out at 14%. The LD50 in series [1] was 500 mg/kg and 1020 µmol/kg. Moreover, the inhibition in vivo at 40 mg/kg in [13] amounted to 58%.
